Measurements: ChEMBL document CHEMBL1649346, “Antiproliferative activity of phenylbutyrate ester of haloperidol metabolite II [(±)-MRJF4] in prostate cancer cells” (Eur J Med Chem, 2011)
Values joined by “and” are separate entries in the source; they are usually repeats but may differ in a detail not shown here. Equal values may be shown once. Active and inactive are the calls of the source. The rule behind the calls is not given here.

Columns and labels:
[1] = biological target: Sigma non-opioid intracellular receptor 1 (Cavia porcellus, UniProt Q60492); experiment: Displacement of [3H]-(+)-pentazocine from sigma 1 receptor in guinea pig brain membrane after 150 mins by liquid scintillation counting; format: cell membranes
Procedure, shortened: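 Guinea pig membranes were incubated to equilibrium, 150 min at 37 °C, with 3 nM [³H]-(+)-pentazocine (45 Ci/mmol) and increasing levels of displacer in 50 mM Tris-HCl pH 7.4. Haloperidol defined nonspecific binding. Samples were filtered on PEI-presoaked glass-fibre filters, washed with ice-cold buffer and counted by liquid scintillation; Ki was calculated.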

[2] = Displacement of [3H]DTG from sigma 2 receptor in guinea pig brain membrane after 120 mins by liquid scintillation counting; format: cell membranes, Cavia porcellus
Procedure, shortened: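 Guinea pig membranes were incubated 120 min at room temperature with 3 nM [³H]DTG and (+)-SKF10,047 to mask σ1 sites, in 50 mM Tris-HCl pH 8.0. DTG defined nonspecific binding. Samples were filtered on PEI-presoaked glass-fibre filters, washed and counted by liquid scintillation; Ki was calculated.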

LNCaP [3] = experiment: Antiproliferative activity against human LNCAP cells after 24 hrs by MTT assay; format: functional, cell-based
Procedure, shortened: (§1)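 LNCaP cells were grown in RPMI 1640 with 10% heat-inactivated FBS, penicillin/streptomycin, HEPES, 1 mM pyruvate and 2.5 g/L glucose. PC3 cells were grown in RPMI 1640 with 10% FBS and penicillin/streptomycin, at 37 °C in 5% CO₂. Cells were seeded at 4 × 10⁴ per well and left to adhere overnight. Compounds were diluted 1:1000 from DMSO stocks, with a 0.1% DMSO vehicle, and incubated 24–96 h without medium change. MTT was added for 4 h, the formazan dissolved in DMSO, and A570 read. Runs were in quadruplicate; ED50 was taken from dose-effect curves against vehicle.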

PC-3 [4] = experiment: Antiproliferative activity against human PC3 cells after 24 hrs by MTT assay; format: functional, cell-based; settings: PC-3, 24 h; procedure, shortened: as §1
[5] = biological target: T1, Histone deacetylase (Homo sapiens) (UniProt Q13547+O15379+Q9UBN7+Q92769+Q9UQL6+Q8WUI4+Q9BY41+Q96DB2+P56524+Q9UKV0+Q969S8); settings: HeLa, 1.5 mM
D(2) dopamine receptor = D(2) dopamine receptor (Rattus norvegicus, UniProt P61169); experiment: Displacement radioligand form dopamine D2 receptor in rat striatum by liquid scintillation counting; format: tissue-based
D(3) dopamine receptor = D(3) dopamine receptor (Rattus norvegicus, UniProt P19020); experiment: Displacement radioligand form dopamine D3 receptor in rat olfactory tubercle by liquid scintillation counting; format: tissue-based
LNCaP [6] = experiment: Antiproliferative activity against human LNCAP cells at 10 uM after 96 hrs by MTT assay; format: functional, cell-based
Procedure, shortened: (§2)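 Percent growth was scored against vehicle-treated control (0.1% DMSO, 1:1000 dilution of DMSO stock) using the MTT assay. LNCaP cells were in supplemented RPMI 1640 with HEPES, pyruvate and glucose; PC3 cells were in RPMI 1640 with 10% FBS. Cells were seeded at 4 × 10⁴ per well and exposed 24, 48, 72 or 96 h. MTT was added for 4 h, the formazan dissolved in DMSO, and A570 read; n = 4.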

PC-3 [7] = experiment: Antiproliferative activity against human PC3 cells at 10 uM after 96 hrs by MTT assay; format: functional, cell-based; procedure, shortened: as §2
LNCaP [8] = experiment: Antiproliferative activity against human LNCAP cells after 48 hrs by MTT assay; format: functional, cell-based; procedure, shortened: as §1
PC-3 [9] = experiment: Antiproliferative activity against human PC3 cells after 48 hrs by MTT assay; format: functional, cell-based; settings: PC-3, 48 h; procedure, shortened: as §1
LNCaP [10] = experiment: Antiproliferative activity against human LNCAP cells after 72 hrs by MTT assay; format: functional, cell-based; procedure, shortened: as §1
PC-3 [11] = experiment: Antiproliferative activity against human PC3 cells after 72 hrs by MTT assay; format: functional, cell-based; settings: PC-3, 72 h; procedure, shortened: as §1
LNCaP [12] = experiment: Antiproliferative activity against human LNCAP cells after 96 hrs by MTT assay; format: functional, cell-based; procedure, shortened: as §1
PC-3 [13] = experiment: Antiproliferative activity against human PC3 cells after 96 hrs by MTT assay; format: functional, cell-based; settings: PC-3, 96 h; procedure, shortened: as §1
LNCaP [14] = experiment: Antiproliferative activity against human LNCAP cells at 10 to 25 uM after 24 hrs by MTT assay; format: functional; procedure, shortened: as §2
PC-3 [15] = experiment: Antiproliferative activity against human PC3 cells at 10 to 25 uM after 24 hrs by MTT assay; format: functional; procedure, shortened: as §2
[16] = biological target: T1, Histone deacetylase (Homo sapiens); experiment: Inhibition of HDAC in human HeLa cells at 10 uM after 10 mins by fluorometric assay; format: cell-based
Procedure, shortened: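 The HDAC fluorescent activity kit was used with supplied HeLa extract. Test agent was added in assay buffer, with trichostatin A (1 µM listed) as full-inhibition control. The reaction was started with acetyl-lysine Fluor de Lys substrate at 25–37 °C and stopped after 10 min with developer, then held 10–15 min at room temperature. Fluorescence was read at ex 360/em 460 nm. Percent inhibition was taken against the uninhibited reaction, in triplicate.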

[17] = biological target: T1, Histone deacetylase (Homo sapiens); experiment: Inhibition of HDAC in human PC3 cells at 10 uM after 10 mins by fluorometric assay; format: cell-based; settings: PC-3
Procedure, shortened: (§3)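 LNCaP or PC3 cells were seeded at 3 × 10⁵ per dish, left overnight, then treated in medium for 1 h (and 24 h). Cells were PBS-washed and lysed, and nuclear protein was extracted with the NE-PER kit. Extracts received assay buffer only plus Fluor de Lys substrate, 10 min at 25–37 °C, then developer. Fluorescence was read at ex 360/em 460 nm relative to DMSO-treated control, in triplicate.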

[18] = biological target: T1, Histone deacetylase (Homo sapiens); experiment: Inhibition of HDAC in human LNCAP cells at 10 uM after 10 mins by fluorometric assay; format: cell-based; procedure, shortened: as §3

Sequence of D(3) dopamine receptor (P19020 whole entry): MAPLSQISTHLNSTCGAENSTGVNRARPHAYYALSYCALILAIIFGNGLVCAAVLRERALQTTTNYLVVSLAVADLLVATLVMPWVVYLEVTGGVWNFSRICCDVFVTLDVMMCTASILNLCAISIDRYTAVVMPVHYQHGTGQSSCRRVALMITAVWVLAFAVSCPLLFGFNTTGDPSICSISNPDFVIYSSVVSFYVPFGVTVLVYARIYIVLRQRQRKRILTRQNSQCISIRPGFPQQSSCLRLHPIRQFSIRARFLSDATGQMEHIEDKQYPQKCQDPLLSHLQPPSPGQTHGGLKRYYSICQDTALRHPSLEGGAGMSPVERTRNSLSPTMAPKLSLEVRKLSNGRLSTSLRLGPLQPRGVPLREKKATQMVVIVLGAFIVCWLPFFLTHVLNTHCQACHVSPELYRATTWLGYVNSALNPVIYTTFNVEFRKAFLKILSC
Sequence of Sigma non-opioid intracellular receptor 1 (Q60492 whole entry): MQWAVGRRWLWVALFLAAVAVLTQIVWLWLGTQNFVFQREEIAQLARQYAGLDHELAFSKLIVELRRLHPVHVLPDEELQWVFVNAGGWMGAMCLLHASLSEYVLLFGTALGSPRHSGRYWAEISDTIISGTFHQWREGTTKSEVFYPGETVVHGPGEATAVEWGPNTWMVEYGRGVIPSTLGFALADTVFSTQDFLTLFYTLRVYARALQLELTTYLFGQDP
Sequence of D(2) dopamine receptor (P61169 whole entry): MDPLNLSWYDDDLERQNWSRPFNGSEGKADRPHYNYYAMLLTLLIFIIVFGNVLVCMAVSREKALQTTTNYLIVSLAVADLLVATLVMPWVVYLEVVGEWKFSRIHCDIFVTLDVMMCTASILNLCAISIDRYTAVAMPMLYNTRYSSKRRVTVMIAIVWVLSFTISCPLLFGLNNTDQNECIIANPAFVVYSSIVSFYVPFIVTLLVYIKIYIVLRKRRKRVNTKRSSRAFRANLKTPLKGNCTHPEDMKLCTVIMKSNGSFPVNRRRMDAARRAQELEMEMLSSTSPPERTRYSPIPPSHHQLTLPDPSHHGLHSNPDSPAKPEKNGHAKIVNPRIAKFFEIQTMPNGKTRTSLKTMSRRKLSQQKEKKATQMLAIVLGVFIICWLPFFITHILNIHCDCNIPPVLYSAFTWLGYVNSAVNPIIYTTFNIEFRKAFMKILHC

Ki [1] [µM]	Ki [2] [µM]	IC50 (LNCaP [3]) [µM]	IC50 (PC-3 [4]) [µM]	inhibition [5] [%]	Ki (D(2) dopamine receptor) [µM]	IC50 (LNCaP [8]) [µM]	IC50 (PC-3 [9]) [µM]	IC50 (LNCaP [10]) [µM]	IC50 (PC-3 [11]) [µM]	IC50 (LNCaP [12]) [µM]	IC50 (PC-3 [13]) [µM]	inhibition [16]	inhibition [17]	inhibition [18]	SMILES	Ki (D(3) dopamine receptor) [µM]	Activity (LNCaP [6])	Activity (PC-3 [7])	Activity (LNCaP [14])	Activity (PC-3 [15]) [%]
> 10	> 10	2320	2270	60											O=C(O)CCCc1ccccc1					
0.162	0.105	10.9	12.9		> 5	8.83	11	8.13	7.8	6.65	6.78	inactive	inactive	inactive	O=C(CCCc1ccccc1)OC(CCCN1CCC(O)(c2ccc(Cl)cc2)CC1)c1ccc(F)cc1 (racemic)	> 5	Active	Active	45% and 40% and 20%	10
	0.016														O=C(CCCN1CCC(O)(c2ccc(Cl)cc2)CC1)c1ccc(F)cc1 [HALOPERIDOL]					

SMILES	Ki [1] [µM]	Ki [2] [µM]	IC50 (LNCaP [3]) [µM]	IC50 (PC-3 [4]) [µM]	inhibition [5] [%]	Ki (D(2) dopamine receptor) [µM]	IC50 (LNCaP [8]) [µM]	IC50 (PC-3 [9]) [µM]	IC50 (LNCaP [10]) [µM]	IC50 (PC-3 [11]) [µM]	IC50 (LNCaP [12]) [µM]	IC50 (PC-3 [13]) [µM]	inhibition [16]	inhibition [17]	inhibition [18]	Ki (D(3) dopamine receptor) [µM]	Activity (LNCaP [6])	Activity (PC-3 [7])	Activity (LNCaP [14])	Activity (PC-3 [15]) [%]
OC(CCCN1CCC(O)(c2ccc(Cl)cc2)CC1)c1ccc(F)cc1 (centres undefined) [HYDROXYHALOPERIDOL]		0.00098	177	208												1.1				
